Compound activity: PubChem, several laboratories
TRPML3 agonist: human mucolipin-3 channel agonism; Q8TDD5; actives 0.29% (n = 220,000); AID 1448; HEK293 TRPML3-YFP, Fluo-8 calcium fluorescence; 100% = the carbachol control signal; activation, % at 3 µM;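 active = activation above its plate's cutoff, the mean activation of the plate's test wells plus 3 SD, cut at about 12% in these data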;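 also: 0% = DMSO only wells and 100% = carbachol wells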
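Material: TRPML3-YFP stable HEK293 cells | Dosing: One concentration, 3 µM nominal, 0.3% DMSO | Timing: 125 s total fluorescence read per well | Technique: Fluo-8 calcium dye fluorescence, ex 470-495, em 515-575 nm | Measure: Percent activation from peak-to-basal fluorescence ratio, scaled between DMSO and carbachol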
zfTRPN1 agonist: agonists of zebrafish TRPN1 channel. HEK293 zebrafish TRPN1-YFP, Fluo-8 calcium fluorescence; 100% = response to 87 µM carbachol. actives 0.18% (n = 220,000). activation, % at 3 µM;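 active = activation above its plate's cutoff, the mean activation of test wells on that plate plus 3 SD, cut at about 19% in these data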;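 also: 0% = DMSO alone and 100% = 87 µM carbachol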
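Material: zebrafish TRPN1-YFP in HEK293 cells; Doses: single test compound dose, 3 µM nominal, 0.3% DMSO; Timing: dye loading 1 h at 37 °C, then 30 min room temperature; Technique: intracellular calcium fluorescence with Fluo-8; Benchmarks: high carbachol 87 µM, low DMSO alone.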
TAAR1 antagonist: antagonists of human TAAR1; actives 1.5% (n = 360,000); AID 624466; inhibition, % at 3 µM; CHO RD-HGA16 TAAR1, Fluo-8 calcium fluorescence, antagonist;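 active = inhibition above a per-plate cutoff, the mean inhibition of test compounds on that plate plus 3 SD, cut at about 49% in these data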;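 also: 0% = DMSO plus EC80 beta-PEA response and 100% = DMSO alone without agonist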
Target sequence (Q96RJ0 whole entry, looked up): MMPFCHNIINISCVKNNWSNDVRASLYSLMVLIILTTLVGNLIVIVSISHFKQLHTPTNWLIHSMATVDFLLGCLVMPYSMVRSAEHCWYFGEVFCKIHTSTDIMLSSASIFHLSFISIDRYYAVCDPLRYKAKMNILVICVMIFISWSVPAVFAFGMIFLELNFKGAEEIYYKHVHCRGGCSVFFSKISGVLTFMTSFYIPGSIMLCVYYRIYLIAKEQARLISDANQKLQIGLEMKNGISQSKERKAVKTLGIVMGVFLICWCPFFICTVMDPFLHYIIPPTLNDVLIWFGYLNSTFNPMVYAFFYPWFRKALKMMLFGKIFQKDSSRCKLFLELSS
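Test system – hTAAR1-expressing CHO RD-HGA16 cells, Gα16-coupled · Also added – β-PEA at EC80 concentration, post-compound challenge · Compound – 3 µM, single point · Incubation – dye loading 75 min at 37 °C, then 30 min room temperature · Measured by – Fluo-8 intracellular calcium dye fluorescence, real-time kinetic reads · Benchmarks – vehicle and agonist controls · Replicates – singlicate, one well per test compound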
TAAR1 ag: human TAAR1 agonism; CHO RD-HGA16 TAAR1, Fluo-8 calcium fluorescence; vehicle wells 0%, saturating PEA agonist 100%; AID 624467; actives 0.99% (n = 360,000); activation, % at 3 µM;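 active = activation above the mean activation of all test compounds in the run plus 3 SD, cut at about 38% in these data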
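System: CHO-derived RD-HGA16 cells with stable Gα16 and human TAAR1 / Times: 17-24 h plating, Fluo-8 75 min 37 °C, 30 min RT / Technique: calcium-sensitive Fluo-8 signal, excitation 470-495, emission 515-575 nm / Measure: % activation relative to PEA EC100 response / Benchmarks: DMSO and PEA EC100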
LANA-H2B inh: blocks KSHV LANA binding to histone H2A/H2B. Q9QR71. cell-free LANA-H2A/H2B peptide, fluorescence polarization. inhibition, % (concentration not given with the values). actives 0.6% (n = 320,000). AID 2629; in the data active = inhibition mostly above about 10%, no sharp cut-off; inactive = mostly below about 6.7%
GPR7 antag: antagonists of human GPR7 (neuropeptides B/W receptor 1) | P48145 | GPR7-expressing cells, fluorescence antagonist assay | inhibition, % at 4.4 µM | actives 1.1% (n = 290,000); in the data active = inhibition above about 16%, passing the limit was not always enough;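 also: cells stimulated with the agonist NPW; 0% = agonist with vehicle and 100% = vehicle without agonist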
TAAR1 nonsel count: nonselective antagonism, TAAR1 counter-screen | shares compounds with TAAR1 antagonist | counterscreen cell line, calcium fluorescence, antagonist mode | inhibition, % at 3 µM | actives 77% (n = 2,400); in the data active = inhibition above about 22%;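 also: CHO-Ga16 host cells stimulated with ATP at an EC80 level; 0% = agonist EC80 plus vehicle and 100% = vehicle without agonist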
TAAR1 antag conf: confirmation of human TAAR1 antagonists; shares compounds with TAAR1 antagonist; TAAR1-expressing cells, fluorescence antagonist read-out; inhibition, % at 3 µM; actives 40% (n = 2,400); AID 651785; in the data active = inhibition above about 49%;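 also: CHO-Ga16 host cells challenged with agonist PEA near its EC80; 0% = agonist at EC80 plus vehicle and 100% = vehicle with no agonist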
Ga16 nonsel ag: nonselective Ga16 agonist in TAAR1 antagonist counter-screen. Ga16-expressing cells, calcium fluorescence, agonist counterscreen. shares compounds with TAAR1 antagonist. actives 18% (n = 2,400). activation, % at 3 µM; in the data active = activation above about 12%;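 also: 0% = vehicle wells and 100% = saturating stimulus response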
TAAR1 ag count: counter-screen for human TAAR1 antagonists: TAAR1 agonists. hTAAR1 cell line, fluorescence activation, agonist mode. shares compounds with TAAR1 antagonist. AID 651955. activation, % at 3 µM. actives 2% (n = 2,400); in the data active = activation above about 37%;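 also: CHO cells stably expressing TAAR1 with calcium dye readout; 0% = DMSO vehicle and 100% = full agonist response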
* = called active by the depositor; . = no result given. Most compounds without a hit are left out; they make up all but 3.4% or so of the library.

SMILES	TRPML3 agonist	zfTRPN1 agonist	TAAR1 antagonist	TAAR1 ag	LANA-H2B inh	GPR7 antag	TAAR1 nonsel count	TAAR1 antag conf	Ga16 nonsel ag	TAAR1 ag count
COc1ccccc1CCn1cnc(-c2cccc(F)c2)c1C(C)C	.	.	40	14	.	.	.	.	.	.
CC(=O)N1CCC(C(=O)OCc2ccccc2F)(c2ccccc2)CC1	.	.	1	2	-7	2	.	.	.	.
C=CC[C@@H](CC(=O)OC(C)(C)C)C(=O)OC[C@H]1CCCN1C(=O)[C@@H](CC=C)CC(=O)N[C@H](CO)Cc1ccccc1	.	.	61*	17	-2	.	36*	43	8	7
CCCc1nc2c(C)cc(Br)cn2c1Cc1cccc(Cl)c1	.	.	8	1	.	.	.	.	.	.
N#CCC(=O)Nc1ccc(C(=O)OCC(=O)N2CCN(C(=O)c3ccco3)CC2)cc1	.	.	0	0	3	.	.	.	.	.
CCCN1CCCCC(NC(=O)COCc2ccccc2)C1=O (centres undefined)	.	.	-2	4	.	.	.	.	.	.
O=C(CSc1ccccc1C(=O)NCc1ccccc1)NC1CCCCCCC1	-1	-2	54*	12	-6	0	18	31	6	3
CC12CC3CC(C1)CC(C(=O)NNC(=O)c1ccncc1)(C3)C2	.	.	1	3	2	.	.	.	.	.
CC(C)=N/N=C1/NC(=O)C(c2ccc(Cl)cc2)S1 (centres undefined)	.	.	55*	27	.	.	1	-3	3	3
COc1ccc(-n2nc(C(=O)NCC(=O)Nc3cc(OC)c(OC)c(OC)c3)c3ccccc3c2=O)cc1OC	.	.	64*	16	2	-10	29*	51*	7	13
O=C(CSc1nnc(-c2cccs2)n1Cc1ccccc1)NCc1ccc2c(c1)OCO2	-1	-2	8	-1	2	2	.	.	.	.
CC(=O)N(Cc1c(C)nn(-c2ccccc2)c1Cl)c1ccc(Cl)cc1	-1	-2	6	-3	-2	14	.	.	.	.
Cn1cccc1/C=N\NC(=O)C1COc2ccc(C(C)(C)C)cc2O1 (centres undefined)	.	.	51*	0	4	-14	25*	39	7	1
COc1ccccc1/C=C/C(=O)Nc1cccc(S(=O)(=O)N2CCOCC2)c1	.	.	59*	9	.	.	24*	45	5	3
CSCCC(c1nc2ccccc2[nH]1)n1c(-c2ccc3ncccc3c2)nc2ccccc21 (centres undefined)	.	.	-7	10	.	.	.	.	.	.
CCNC(=S)N/N=C/c1cc(C)n(-c2ccc(Cl)cc2)c1C	-1	-3	101*	11	4	1	12	77*	8	24
N#Cc1c(Nc2ccccc2)sc(C(=O)c2ccc(F)cc2)c1N	-1	-3	1	0	1	-9	.	.	.	.
COc1ccccc1CNC(=O)C(Cc1c[nH]c2ccccc12)NC(=O)OCc1ccccc1 (centres undefined)	0	-2	63*	14	-8	-12	20	46	6	6
CCOC(=O)N1CCN(C(=O)CNC(=O)c2nn(-c3ccc(OC)c(Cl)c3)c(=O)c3ccccc23)CC1	.	.	62*	16	-3	-6	32*	44	6	9
CSCC[C@@H](C(=O)NCCCCCCCCCCC(=O)N1CCN(C(=O)OC(C)(C)C)CC1)n1cc(CCO)nn1	.	.	50*	20	-1	.	28*	42	9	10
